TRPC6 inhibitor: blocks the mouse TRPC6 cation channel. Q61143. HEK293-TRPC6, membrane potential dye, ACh-evoked depolarization; active compounds read low. B-score at 10 µM. 1.1% of 310,000 active;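 active = B-score under library mean minus 3 SD, initial fluorescence not abnormally high, positive integrated signal ratio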;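 note: B-score derived from integrated fluorescence ratio over the kinetic read; more negative B-score means stronger inhibition of depolarization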
TRPC4 act: opens the mouse TRPC4 cation channel; B-score at 10 µM; 0.49% of 310,000 active; Q9QUQ5; HEK293 TRPC4beta/mu-opioid, Fluo4 calcium fluorescence; active compounds read high; AID 2237;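 active = B-score above 5 SD of library B-scores, and initial fluorescence ratio not above library mean plus 5 SD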;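 note: positive B-score marks a calcium rise read as TRPC4 activation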
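Incubation: 45 min room-temperature Fluo4 loading, 110 s read / System: HEK293 cells stably co-expressing mouse TRPC4beta and mu-opioid receptor / Signal: Fluo4 fluorescence, kinetic / Control set: buffer (low) and maximal DAMGO (high) / Measure: integrated baseline-normalised fluorescence ratio, converted to per-well B score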
TRPC6 activator: activates the mouse TRPC6 cation channel; B-score at 10 µM; Q61143; 0.13% of 310,000 active; AID 2550; HEK293-TRPC6 membrane potential dye fluorescence; active compounds read high;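 active = B-score of the integrated fluorescence ratio above library mean plus 3 SD, and starting fluorescence ratio within library mean plus 5 SD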;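 note: higher score means more depolarization so channel activation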
TRPC4 inh: inhibitors of mouse TRPC4 channel | HEK293 TRPC4beta/mu-opioid, DAMGO-evoked Fluo4 calcium flux; active compounds read low | 0.39% of 300,000 active | B-score at 10 µM | AID 2247;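 active = B-score over 3 SD under the library average, no early fluorescence shift, positive overall ratio signal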
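test system = HEK293 cells with stable TRPC4beta plus mu-opioid receptor expression | detection = Fluo4 Ca2+ flux fluorescence | read-out = integrated fluorescence ratio relative to baseline, converted to per-well B score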
TRPC4 PAM: allosteric potentiators of mouse TRPC4 channel | 0.42% of 310,000 active | B-score at 10 µM | HEK293 TRPC4beta/mu-opioid, DAMGO EC20, Fluo-4 Ca2+ flux; active compounds read high | Q9QUQ5;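 active = B-score of calcium response area above 5 SD of library B-scores, with initial fluorescence ratio within 5 SD of library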;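 note: B-score of integrated fluorescence ratio over time as area under calcium response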
Starred values were filed as active, the others as inactive; i = inactive; . = no result shown. A selection: hits, their analogues and other compounds. The true share with any hit is near 2.3%.

SMILES	TRPC6 inhibitor	TRPC4 act	TRPC6 activator	TRPC4 inh	TRPC4 PAM
CC1=C(C(=O)NCc2ccccc2)C(c2ccccc2OCC(N)=O)NC(=O)N1 (configuration not stated)	i	i	i	i	i
O=C(Cc1c(F)c(F)c(F)c(F)c1F)Nc1nc(-c2ccccc2)cs1	i	i	i	i	i
Clc1ccc(-c2c[n+](Cc3ccc(Br)cc3)c3n2CCCCC3)cc1	i	i	i	i	i
C=CCNC(=O)/C(C#N)=C/c1ccc(SC)cc1	i	i	i	i	10*
OCCN1CCN(Cc2cc(Br)cc(Br)c2O)CC1	i	176*	i	i	i
COC(=O)C1=C(N)Oc2cc(C)n(CCN3CCOCC3)c(=O)c2C1c1cccnc1 (configuration not stated)	i	i	i	i	i
COc1cccc(-c2c(C#N)c(N)nc3c2c(C)nn3-c2ccccc2)c1O	i	i	i	i	15*
COc1ccc(-c2nsc3c(N4CCCCC4C)ncnc23)cc1 (configuration not stated)	i	i	i	i	11*
OCCNCc1cc(Br)ccc1OCc1ccccc1	i	i	i	i	i
COC(=O)c1ccc(CNC(=O)c2coc3ccccc3c2=O)cc1	i	i	i	i	i
CCCCc1cc(O)c(CCCC)c(O)c1	i	65*	i	i	11*
O=C(CSc1nnnn1C1CCCCC1)Nc1ccc(F)cc1	i	i	i	i	i
Cc1ccc2c(c1)N(C(=O)CCC(=O)Nc1ccccc1Cl)CC(C)O2 (configuration not stated)	i	i	i	-8*	i
COCCNC(=S)N1CCOCC1	i	i	i	i	i
COc1ccc(C(=O)NNC(=S)NC(=O)c2ccc(F)cc2)cc1Br	i	49*	i	i	i
CN(C)CCCN(C(=O)c1ccc(S(=O)(=O)N2CCOCC2)cc1)c1nc2ccc(F)cc2s1	i	57*	i	i	i
O=C1CCN(Cc2ccccc2)CCN1[C@H](COc1ccccc1)Cc1ccccc1	i	65*	i	.	i
COCCN1CCN(c2c(C)c(C)nc3cc(-c4cccc(OC)c4)nn23)CC1	i	48*	i	i	i
Cc1ccc(C)c(OCC(O)CN2CCC(Cc3ccccc3)CC2)c1 (configuration not stated)	i	i	i	i	i
CN(Cc1ccccc1)C(=O)C1CCCN(Cc2cccc(Cl)c2)C1 (configuration not stated)	i	i	i	-8*	i
Cc1cccc(-n2c(=S)[nH]c3nc4c(cc3c2=O)COC(C)(C)C4)c1	i	i	i	i	i
COc1ccc(C(=O)Nc2ccccc2N2CCN(C(=O)c3ccccc3)CC2)cc1Br	i	i	i	-6*	i
NC(=O)COC(=O)c1ccc2noc(-c3ccccc3)c2c1	i	i	i	i	i
CCN1CCN(CC(=O)N2c3ccccc3Sc3ccccc32)CC1	i	i	i	i	i
O=C1CSC(c2cccnc2)N1c1ccc(Cl)cc1 (configuration not stated)	i	i	i	i	i
SMILES	TRPC6 inhibitor	TRPC4 act	TRPC6 activator	TRPC4 inh	TRPC4 PAM
NC(=O)C1CCN(C(=O)OCc2ccccc2)CC1	i	i	i	i	i
CCOC(=O)C1(CCCc2ccccc2)CCN(Cc2cnc(C)s2)CC1	i	74*	i	i	i
Cc1ccc(C)c(CN2CCC(CNC(=O)CCc3nnc4ccc(N5CCCCC5)nn34)CC2)c1	i	126*	i	i	i
O=C(c1ccc([N+](=O)[O-])s1)N1CCN(c2cccc(Cl)c2)CC1	i	i	i	-6*	i
O=C(O)C1C2CCC(CC2)C1C(=O)N1CCN(Cc2ccc(F)cc2)CC1 (configuration not stated)	i	87*	i	i	i
CC1(C)[C@@H](O)CC[C@]2(C)C3C(O)C=C4[C@H]5C[C@@](C)(C(=O)O)CC[C@]5(C)CC[C@]4(C)[C@]3(C)CC[C@@H]12 (some centres not stated)	i	210*	i	-6*	i
CC(C)(C)C(=O)NC(=S)NNC(=O)C(c1ccccc1)c1ccccc1	i	304*	i	i	i
Cc1cc(C)c2nc(C)cc(N/N=C/c3ccc(O)cc3)c2c1	i	i	i	-6*	i
Cc1cccc(C)c1OCCCN1CCCC1	i	i	i	i	14*
c1ccc(CC2CCN(C3=Nc4cccc5cccc3c45)CC2)cc1	-6.1*	i	i	i	i
O=C(CSCc1cccc(Cl)c1)N1CCN(Cc2ccc3c(c2)OCO3)CC1	i	i	i	-7*	i
O=C(NCc1ccco1)c1sc(=S)n2c1[nH]c(=O)c1ccccc12	i	114*	i	i	i
Cc1ccnc(NC(=O)c2ccc(S(=O)(=O)N3CCCCCC3)cc2)c1	i	i	i	i	i
c1ccc(-c2nc3nc4ccccc4nc3n2Cc2ccco2)cc1	i	i	i	i	i
O=C(N/N=C/C1CC2C=CC1C2)c1ccccc1O (configuration not stated)	i	i	i	i	i
CCCCN(CC)CCNC(=O)c1cc2c(C)nc3ccccc3c2o1	i	138*	i	i	i
CN(CC(=O)Nc1cccc(F)c1)C(=O)c1cc([N+](=O)[O-])ccc1N1CCCCC1	i	i	i	i	i
CCN1CCN(c2c(S(=O)(=O)c3ccc(C)c(C)c3)cnc3ccc(F)cc23)CC1	i	61*	i	i	i
c1ccc(Nc2ncnc3sc4c(c23)CCC4)cc1	i	216*	i	i	i
Cc1ccc(N(CC(=O)NC2CCCC2)C(=O)CNC(=O)c2cccs2)cc1F	i	i	i	-7*	i
CCCN1CCN(CCCNC(=O)Cn2nc(-c3ccccc3)ccc2=O)CC1	i	i	i	i	i
CCN(CC)CCOc1cccc(C(C)C)c1	i	i	i	i	i
COc1ccc(C(CNC(=O)c2cccc(NS(=O)(=O)c3ccccc3)c2)N(C)C)cc1 (configuration not stated)	i	53*	i	-6*	i
FC(F)(F)c1cnc(N2CCCN(C(=S)Nc3ccccc3)CC2)c(Cl)c1	i	159*	i	i	i
Cc1noc(C)c1S(=O)(=O)Nc1ccc(C(C)C)cc1	i	i	i	i	i
CC(C)c1ccc(NC(=O)c2ccc3c(c2)C(=O)N(Cc2cccnc2)C3=O)cc1	i	i	i	i	i
C/C(=N\NC(=O)CN1CCOCC1)C(C)(C)C	i	i	i	i	i
CCN(CC)CCN1C(=O)c2ccccc2NC1c1ccc(F)cc1 (configuration not stated)	i	i	i	i	i
O=C(CN1CCN(Cc2ccccc2)CC1)N=Nc1c(O)[nH]c2ccccc12	i	i	i	i	i

Assay outcomes: PubChem BioAssay, Johns Hopkins Ion Channel Center
